Laboratory results as given in ChEMBL document CHEMBL4043304, “Synthesis and Evaluation of Hydrogen Peroxide Sensitive Prodrugs of Methotrexate and Aminopterin for the Treatment of Rheumatoid Arthritis” (J Med Chem, 2018).
In brackets after ≈: the same amount, converted by molar mass. Activity calls are given as the source filed them. The rule behind the calls is not given here.

Legend:
[1] = test system: NCI-H460; experiment: Cytotoxicity against human NCI-H460 cells assessed as decrease in cell viability after 48 hrs by MTS assay; assay type: functional, cell-based
How it was run: (§1)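 MCF-7 (DMEM) or NCI-H460 (RPMI), 10% FBS, seeded at 10^4 or 7×10^3 cells/well respectively and attached for 24 h. Exposed to serial compound concentrations for 48 h, then MTS read at 490 nm. DMSO ≤0.4% matched controls. Triplicate. IC50 by non-linear regression.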

[2] = test system: Mus musculus; experiment: Toxicity in collagen-induced DBA/1J mouse arthritis model assessed as decrease in body weight at 6.8 mg/kg, ip administered daily for 2 weeks starting on day 27 post first immunization measured up to day 33; assay type: organism-based; settings: in vivo, 336 h
How it was run: (§2)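 Male DBA/1J mice, 8–9 weeks. CIA induced by intradermal/subcutaneous tail-base immunization with 100 µg chicken type-II collagen in CFA on day -1, boosted with 50 µg on day 21. From day 27, i.p. dosing once daily for 14 days in 2% DMSO/PBS vehicle, n = 8 per group. Three times weekly, blinded limb scoring (0–15 per limb, max 60) and body weight. Reported as mean ± SEM; one-tailed Mann-Whitney test.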

[3] = test system: Mus musculus; experiment: Antiarthritic activity in collagen-induced DBA/1J mouse arthritis model assessed as reduction of macroscopic score at 6.8 mg/kg, ip administered daily for 2 weeks starting on day 27 post first immunization measured thrice per week during compound dosing relative to control; assay type: functional, organism-based; how it was run: as §2
[4] = test system: MCF7; experiment: Cytotoxicity against human MCF7 cells assessed as decrease in cell viability after 48 hrs by MTS assay; assay type: functional, cell-based; how it was run: as §1
[5] = test system: Mus musculus; experiment: Antiarthritic activity in collagen-induced DBA/1J mouse arthritis model assessed as decrease in incidence of arthritis at 6.8 mg/kg, ip administered daily for 2 weeks starting on day 27 post first immunization measured thrice per week during compound dosing relative to control; assay type: functional, organism-based; how it was run: as §2
[6] = Kinetic solubility of the compound in DMSO/PBS mixture after 20 hrs by RP-UPLC-UV method; assay type: physicochemical; settings: read-out: Kinetic_solubility
How it was run: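 100 µM compound in 1% DMSO/PBS pH 7.4, shaken 20 h at 37 °C. Centrifuged to remove insoluble material; supernatant quantified by RP-UPLC-UV at 306 nm. Triplicate.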

[7] = test system: MCF7; experiment: Cytotoxicity against human MCF7 cells assessed as decrease in cell viability preincubated with H2O2 for 24 hrs followed by cell addition measured after 48 hrs by MTS assay; assay type: functional, cell-based
How it was run: (§3)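 Compound pre-activated at 125 µM with 1.25 mM H2O2 in DMSO:PBS 1:1, 24 h at 21 °C. Then added to MCF-7 or NCI-H460 cells (24 h attached) for 48 h. Final H2O2 <10 µM. MTS read at 490 nm. Triplicate. IC50 by non-linear regression.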

[8] = test system: NCI-H460; experiment: Cytotoxicity against human NCI-H460 cells assessed as decrease in cell viability preincubated with H2O2 for 24 hrs followed by cell addition measured after 48 hrs by MTS assay; assay type: functional, cell-based; how it was run: as §3
[9] = Prodrug activation in DMSO/PBS mixture assessed as formation of aminopterin at 50 uM measured within 2 hrs in presence of 0.5 mM H2O2 by RP-UPLC-MS method
How it was run: (§4)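 50 µM prodrug in 30% DMSO/PBS pH 7.4 at 37 °C with diclofenac internal standard. Started with H2O2 at 0.5 mM final. Sampled 5 min to 4 h (some compounds to 48 h). RP-UPLC-UV at 306 nm. No-H2O2 control run in parallel. Triplicate.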

[10] = Half life in SGF by RP-UPLC-UV method; assay type: physicochemical
How it was run: (§5)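 SGF or SIF (SIF adjusted to pH 7.5) dosed from a 10 mM DMSO stock. Incubated at 37 °C and sampled at 0, 1, 2, 4 and 24 h. Run in triplicate.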

[11] = test system: Mus musculus; experiment: Antiarthritic activity in collagen-induced DBA/1J mouse arthritis model assessed as reduction of macroscopic score at 8.8 mg/kg, ip administered daily for 2 weeks starting on day 27 post first immunization measured thrice per week during compound dosing relative to control; assay type: functional, organism-based
How it was run: (§6)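 Male DBA/1J mice (8–9 wk, n = 8/group). Arthritis induced by intradermal tail-base immunization with 100 µg chicken type-II collagen in CFA on day −1, with a 50 µg boost on day 21. Daily i.p. dosing in 2% DMSO/PBS for 14 days from day 27. Blinded scoring three times weekly, 0–15 per limb (max 60). Vehicle group as control. Mann-Whitney test.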

[12] = Prodrug activation in DMSO/PBS mixture assessed as formation of aminopterin at 100 uM after 2 to 48 hrs in presence of 0.25 to 10 mM H2O2 […]
[13] = test system: Mus musculus; experiment: Antiarthritic activity in collagen-induced DBA/1J mouse arthritis model assessed as decrease in incidence of arthritis at 8.8 mg/kg, ip administered daily for 2 weeks starting on day 27 post first immunization measured thrice per week during compound dosing relative to control; assay type: functional, organism-based; how it was run: as §6
[14] = Intrinsic clearance in human liver microsomes at 10 uM after 5 to 60 mins by RP-UPLC-UV method; assay type: ADME, microsome; settings: read-out: CLH
How it was run: (§7)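 Pooled male liver microsomes (human, or CD-1 mouse) in PBS at 37 °C with 10 µM compound. Reaction started with NADPH. Aliquots taken 0–60 min (mouse also 120 and 240 min) and quenched with cold MeCN/diclofenac. Read by RP-UPLC-UV, ln[C] vs time, first order. No-NADPH control run; verapamil (human) or diphenhydramine (mouse) as reference.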

[15] = Chemical stability in PBS/DMSO mixture at pH 7.4 after 24 hrs by RP-UPLC-UV method; assay type: physicochemical; settings: read-out: Stability
[16] = test system: Mus musculus; experiment: Toxicity in collagen-induced DBA/1J mouse arthritis model assessed as decrease in body weight at 8.8 mg/kg, ip administered daily for 2 weeks starting on day 27 post first immunization measured thrice per week during compound dosing; assay type: organism-based; settings: in vivo, 336 h
How it was run: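 CIA in male DBA/1J mice (8–9 wk, n = 8/group) from chicken type-II collagen/CFA immunization (day −1, boost day 21). Daily i.p. dosing in 2% DMSO/PBS for 14 days starting day 27. Body weight recorded three times weekly as a general-health indicator, compared with vehicle. Data are mean ± SEM.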

[17] = Metabolic stability in human plasma at 20 uM after 24 hrs by RP-UPLC-UV method; assay type: ADME, cell-free; settings: read-out: Stability
How it was run: (§8)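 Reconstituted lyophilized human or mouse plasma mixed about 1:1 with PBS and pre-warmed to 37 °C. Compound added to 20 µM final. […] Procaine (human) and diltiazem (mouse) as controls.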

[18] = Prodrug activation in DMSO/PBS mixture assessed as formation of aminopterin at 50 uM after <3 hrs in presence of 0.5 mM H2O2 by RP-UPLC-MS method; how it was run: as §4
[19] = Half life in human plasma at 20 uM by RP-UPLC-UV method; assay type: ADME, cell-free; how it was run: as §8
[20] = Prodrug activation in DMSO/PBS mixture assessed as formation of (S)-2-(4-(((2,4-diaminopteridin-6-yl)methyl)(4-hydroxybenzyl)amino)benzamido)pentanedioic acid at 50 uM measured within 2 hrs in presence of 0.5 mM H2O2 by RP-UPLC-MS method; how it was run: as §4
[21] = Prodrug activation in DMSO/PBS mixture assessed as formation of (S)-dimethyl 2-(4-((2,4-diaminopteridin-6-yl)methylamino)benzamido)pentanedioate at 50 uM measured within 2 hrs in presence of 0.5 mM H2O2 by RP-UPLC-MS method; how it was run: as §4
[22] = Intrinsic clearance in CD1 mouse liver microsomes at 10 uM after 5 to 240 mins by RP-UPLC-UV method; assay type: ADME, microsome; settings: read-out: CLH; how it was run: as §7
[23] = Half life in SIF by RP-UPLC-UV method; assay type: physicochemical; how it was run: as §5
[24] = Half life in PBS/DMSO mixture at pH 7.4 by RP-UPLC-UV method; assay type: physicochemical
[25] = Metabolic stability in mouse plasma at 20 uM after 8 hrs by RP-UPLC-UV method; assay type: ADME, cell-free; settings: read-out: Stability; how it was run: as §8
[26] = Half life in mouse plasma at 20 uM by RP-UPLC-UV method; assay type: ADME, cell-free; how it was run: as §8
[27] = Prodrug activation in DMSO/PBS mixture assessed as formation of Dimethyl (4-(((2,4-Diaminopteridin-6-yl)methyl)(methyl)amino)-benzoyl)-L-glutamate at 50 uM after <3 hrs in presence of 0.5 mM H2O2 by RP-UPLC-MS method; how it was run: as §4
[28] = Prodrug activation in DMSO/PBS mixture assessed as formation of (S)-dimethyl 2-(4-(((2,4-diaminopteridin-6-yl)methyl)(4-hydroxybenzyl)amino)benzamido)pentanedioate at 50 uM measured within 2 hrs in presence of 0.5 mM H2O2 by RP-UPLC-MS method; how it was run: as §4
[29] = Prodrug activation in DMSO/PBS mixture assessed as formation of (S)-dimethyl 2-(4-((2,4-diaminopteridin-6-yl)methylamino)benzamido)pentanedioate at 50 uM after 2 hrs in presence of 0.5 mM H2O2 by RP-UPLC-MS method

## Nc1nc(N)c2nc(CNc3ccc(C(=O)N[C@@H](CCC(=O)O)C(=O)O)cc3)cnc2n1 [AMINOPTERIN]
[1]
  Activity: Active
[2]
  Activity: Toxic
[3]
  Activity: Active
[4]
  Activity: Active
[5]
  Activity: Active
[6]
  solubility kinetic at 20 h: > 1000 µM

## Nc1nc(N)c2nc(CN(Cc3ccc(B(O)O)cc3)c3ccc(C(=O)N[C@@H](CCC(=O)O)C(=O)O)cc3)cnc2n1
[7]
  Activity: Active
[8]
  Activity: Active
[9]
  Drug metabolism: Metabolite not detected
[10]
  half-life: 32.1 days
[11]
  Activity: Active
[1]
  Activity: inactive
[12]
  Drug metabolism: Metabolite detected
[13]
  Activity: Active
[14]
  microsomal CLint at 10 µM: 1.2 µL/min/mg
[15]
  remaining at 24 h: > 90%
[16]
  Activity: Non-Toxic
[17]
  remaining at 24 h, 20 µM: 82%
[18]
  Drug metabolism: Metabolite detected
[19]
  half-life at 20 µM: 2.33 days
[20]
  Drug metabolism: Metabolite detected
[4]
  Activity: inactive
[21]
  Drug metabolism: Metabolite not detected
[22]
  microsomal CLint at 10 µM: 2.6 µL/min/mg
[23]
  half-life: 36.1 days
[24]
  half-life: 24 days
[6]
  solubility kinetic at 20 h: 83 µM (≈ 47.7 µg/mL)
[25]
  remaining at 8 h, 20 µM: 91%
[26]
  half-life at 20 µM: 2.62 days

## COC(=O)CC[C@H](NC(=O)c1ccc(N(C)Cc2cnc3nc(N)nc(NC(=O)OCc4ccc(B(O)O)c(C)c4)c3n2)cc1)C(=O)OC
[27]
  Drug metabolism: > 95%

## COC(=O)CC[C@H](NC(=O)c1ccc(N(Cc2ccc(B(O)O)cc2)Cc2cnc3nc(N)nc(N)c3n2)cc1)C(=O)OC
[9]
  Drug metabolism: Metabolite not detected
[28]
  Drug metabolism: Metabolite detected
[29]
  Drug metabolism: Metabolite detected
[21]
  Drug metabolism: Metabolite not detected
[6]
  solubility kinetic at 20 h: 4.1 µM (≈ 2.47 µg/mL)
